# Data reported in ChEMBL document CHEMBL4680130, “Substituted 4-phenylthiazoles: Development of potent and selective A, A and dual A/A adenosine receptor antagonists” (Eur J Med Chem, 2020).
# Tests used:
# [1] = molecular target: T1, Adenosine receptor A2b (Homo sapiens, UniProt P29275); assay: Displacement of [3H]PSB-603 from human adenosine receptor A2B expressed in CHO cell membranes incubated for 75 mins by radioligand competition assay; design: species or system Cell membrane
# T1 sequence (P29275 whole entry): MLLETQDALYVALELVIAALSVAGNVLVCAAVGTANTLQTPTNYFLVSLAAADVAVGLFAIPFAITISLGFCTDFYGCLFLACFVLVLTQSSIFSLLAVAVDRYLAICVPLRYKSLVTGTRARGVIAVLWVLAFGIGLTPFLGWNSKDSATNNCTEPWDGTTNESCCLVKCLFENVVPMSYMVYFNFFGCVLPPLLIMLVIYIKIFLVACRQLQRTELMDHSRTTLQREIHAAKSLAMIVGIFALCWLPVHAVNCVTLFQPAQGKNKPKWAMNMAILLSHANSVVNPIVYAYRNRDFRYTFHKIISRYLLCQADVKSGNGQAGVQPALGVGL
# [2] = molecular target: T2, Adenosine receptor A3 (Homo sapiens, UniProt P0DMS8); assay: Displacement of [3H]PSB-11 from human adenosine receptor A3 expressed in CHO cell membranes incubated for 60 mins by radioligand competition assay; design: species or system Cell membrane
# T2 sequence (P0DMS8 whole entry): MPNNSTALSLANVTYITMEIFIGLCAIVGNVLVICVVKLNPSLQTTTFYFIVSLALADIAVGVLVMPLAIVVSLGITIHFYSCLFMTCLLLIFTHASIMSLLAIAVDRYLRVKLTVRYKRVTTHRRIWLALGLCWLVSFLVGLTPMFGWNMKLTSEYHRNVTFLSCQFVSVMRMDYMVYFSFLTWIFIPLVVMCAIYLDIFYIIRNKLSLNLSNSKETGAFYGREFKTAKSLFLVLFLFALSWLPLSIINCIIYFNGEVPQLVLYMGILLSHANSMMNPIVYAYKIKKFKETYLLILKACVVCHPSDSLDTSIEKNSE
# [3] = molecular target: T3, Adenosine receptor A1 (Homo sapiens, UniProt P30542); assay: Displacement of [3H]CCPA from human adenosine receptor A1 expressed in CHO cell membranes incubated for 90 mins by radioligand competition assay; design: species or system Cell membrane
# T3 sequence (P30542 whole entry): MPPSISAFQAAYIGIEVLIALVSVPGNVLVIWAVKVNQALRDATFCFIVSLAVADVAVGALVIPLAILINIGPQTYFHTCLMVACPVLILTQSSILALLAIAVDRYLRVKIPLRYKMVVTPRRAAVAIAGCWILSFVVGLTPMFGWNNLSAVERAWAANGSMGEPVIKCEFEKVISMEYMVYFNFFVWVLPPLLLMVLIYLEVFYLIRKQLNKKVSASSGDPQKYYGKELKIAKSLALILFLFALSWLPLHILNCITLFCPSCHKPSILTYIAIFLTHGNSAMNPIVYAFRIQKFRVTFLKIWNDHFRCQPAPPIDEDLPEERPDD
# [4] = molecular target: T4, Adenosine receptor A2a (Homo sapiens, UniProt P29274); assay: Displacement of [3H]MSX2 from human adenosine receptor A2A expressed in HEK293 cell membranes incubated for 30 mins by radioligand competition assay; design: species or system Cell membrane
# T4 sequence (P29274 whole entry): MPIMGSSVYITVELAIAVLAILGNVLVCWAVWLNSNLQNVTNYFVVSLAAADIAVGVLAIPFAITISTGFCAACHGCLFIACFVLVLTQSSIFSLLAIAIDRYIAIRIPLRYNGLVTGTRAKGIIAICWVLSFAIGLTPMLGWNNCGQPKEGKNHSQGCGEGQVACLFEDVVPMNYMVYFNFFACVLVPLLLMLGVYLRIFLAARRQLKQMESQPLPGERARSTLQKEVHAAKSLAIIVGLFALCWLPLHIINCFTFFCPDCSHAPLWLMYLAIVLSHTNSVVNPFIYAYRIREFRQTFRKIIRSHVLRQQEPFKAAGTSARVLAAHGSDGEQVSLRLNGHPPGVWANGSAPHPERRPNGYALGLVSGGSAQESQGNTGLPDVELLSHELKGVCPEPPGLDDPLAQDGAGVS
# [5] = molecular target: T5, Adenosine receptor A1 (Rattus norvegicus, UniProt P25099); assay: Displacement of [3H]CCPA from adenosine receptor A1 in rat brain cortex membranes incubated for 90 mins by radioligand competition assay; assay type: cell membranes, Cell membrane
# T5 sequence (P25099 whole entry): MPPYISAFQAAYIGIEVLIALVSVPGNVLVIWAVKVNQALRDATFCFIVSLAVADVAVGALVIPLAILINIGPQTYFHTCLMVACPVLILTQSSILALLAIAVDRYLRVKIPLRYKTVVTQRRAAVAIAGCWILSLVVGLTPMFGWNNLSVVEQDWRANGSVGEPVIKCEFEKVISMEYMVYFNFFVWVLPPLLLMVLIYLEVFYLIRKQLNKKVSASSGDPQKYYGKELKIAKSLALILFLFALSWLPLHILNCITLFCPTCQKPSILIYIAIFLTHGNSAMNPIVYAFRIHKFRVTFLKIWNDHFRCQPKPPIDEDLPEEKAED
# [6] = molecular target: T5, Adenosine receptor A1; assay: Displacement of [3H]DPCPX from rat brain cortical membrane A1AR in presence of 100 uM of GTP by scintillation counting analysis; assay type: cell membranes, Cortex, Cell membrane
# [7] = molecular target: T5, Adenosine receptor A1; assay: Displacement of [3H]CCPA from rat adenosine receptor A1 by radioligand competition assay
# Outline: (§1)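 A1 competition binding with [3H]CCPA, 0.5 nM. Membranes: CHO cells expressing human A1, or rat brain cortex. Membranes preincubated 20 min with adenosine deaminase (2 U/mL per mg protein). Incubation 90 min at rt in 50 mM Tris-HCl pH 7.4 with 2.5% final DMSO. Nonspecific binding defined by 10 µM 2-chloroadenosine. GF/B filtration, scintillation counting.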
# [8] = molecular target: T5, Adenosine receptor A1; assay: Displacement of [3H]DPCPX from rat adenosine receptor A1 by radioligand competition assay
# Outline: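 Rat brain cortical membranes, [3H]DPCPX 0.4 nM. Nonspecific binding defined by 10 μM DPCPX. Curves run with and without 100 μM GTP. Incubation 90 min at rt in 50 mM Tris-HCl pH 7.4, after 20 min adenosine deaminase preincubation. Filtration, then scintillation counting. GTP shift is the IC50 with GTP divided by the IC50 without GTP.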
# [9] = molecular target: T5, Adenosine receptor A1; assay: Displacement of [3H]DPCPX from rat brain cortical membrane A1AR in absence of GTP by scintillation counting analysis; assay type: cell membranes, Cortex, Cell membrane
# [10] = molecular target: Adenosine receptor A2a (Rattus norvegicus, UniProt P30543); assay: Displacement of [3H]MSX2 from adenosine receptor A2A in rat brain striatum membranes incubated for 30 mins by radioligand competition assay; assay type: cell membranes, Cell membrane
# Sequence of Adenosine receptor A2a (Rattus norvegicus, UniProt P30543) (P30543 whole entry): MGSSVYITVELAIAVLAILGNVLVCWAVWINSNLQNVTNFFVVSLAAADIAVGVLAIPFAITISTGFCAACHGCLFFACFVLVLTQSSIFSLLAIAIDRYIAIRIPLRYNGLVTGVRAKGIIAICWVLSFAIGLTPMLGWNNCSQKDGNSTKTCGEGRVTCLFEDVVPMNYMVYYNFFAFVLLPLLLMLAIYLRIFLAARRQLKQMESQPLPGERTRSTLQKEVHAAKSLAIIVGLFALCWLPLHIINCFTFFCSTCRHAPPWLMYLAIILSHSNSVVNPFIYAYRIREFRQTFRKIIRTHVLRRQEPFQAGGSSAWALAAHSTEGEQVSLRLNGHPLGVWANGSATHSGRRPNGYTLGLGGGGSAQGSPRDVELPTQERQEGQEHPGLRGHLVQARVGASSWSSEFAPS
# [11] = molecular target: T6, Adenosine receptor A2b (Homo sapiens) (UniProt P29275); assay: Displacement of [3H]PSB-603 from human adenosine receptor A2B expressed in CHO cell membranes at 0.1 uM incubated for 75 mins by radioligand competition assay relative to control; conditions: Cell membrane
# T6 sequence (whole entry): T1 sequence (P29275 whole entry)
# Outline: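 CHO membranes expressing human or rat A2B, [3H]PSB-603 0.3 nM. Nonspecific binding defined by 10 µM DPCPX. Preincubated 20 min with adenosine deaminase, then 75 min at rt in Tris-HCl pH 7.4 with 2.5% DMSO. Filters washed with ice-cold 50 mM Tris-HCl containing 0.1% BSA; scintillation counting.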
# [12] = molecular target: T4, Adenosine receptor A2a; assay: Displacement of [3H]MSX2 from human adenosine receptor A2A expressed in HEK293 cell membranes at 0.1 uM incubated for 30 mins by radioligand competition assay relative to control; conditions: Cell membrane, in the assay text read “at 1 uM” for “at 0.1 uM”
# Outline: (§2)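 A2A binding, [3H]MSX-2 1.0 nM. Membranes: rat brain striatum, or HEK293 cells expressing human A2A. Adenosine deaminase preincubation 20 min, then 30 min at rt in 50 mM Tris-HCl pH 7.4 with 2.5% DMSO. Nonspecific binding defined by 50 µM NECA. GF/B filtration, scintillation counting. Single-concentration percent inhibition, ≥3 experiments in duplicate or triplicate.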
# [13] = molecular target: T7, Adenosine receptor A3 (Homo sapiens) (UniProt P0DMS8); assay: Displacement of [3H]PSB-11 from human adenosine receptor A3 expressed in CHO cell membranes at 0.1 uM incubated for 60 mins by radioligand competition assay; conditions: Cell membrane, dose 1 µM, in the assay text read “1 uM” for “0.1 uM”
# T7 sequence (whole entry): T2 sequence (P0DMS8 whole entry)
# Outline: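 CHO membranes expressing human A3, [3H]PSB-11 0.5 nM. Nonspecific binding defined by 100 µM R-PIA. Adenosine deaminase preincubation 20 min, then 60 min at rt in 50 mM Tris-HCl pH 7.4 with 2.5% DMSO. Filtered on GF/B, scintillation counted.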
# [14] = molecular target: T8, Adenosine receptor A1 (Rattus norvegicus) (UniProt P25099); assay: Displacement of [3H]CCPA from adenosine receptor A1 in rat brain cortex membranes at 0.1 uM incubated for 90 mins by radioligand competition assay; conditions: Cell membrane, filed as antagonist; outline: as §1
# T8 sequence (whole entry): T5 sequence (P25099 whole entry)
# [15] = molecular target: Adenosine receptor A2a (Rattus norvegicus) (UniProt P30543); assay: Displacement of [3H]MSX2 from adenosine receptor A2A in rat brain striatum membranes at 0.1 uM incubated for 30 mins by radioligand competition assay relative to control; conditions: Cell membrane; outline: as §2
# Sequence of Adenosine receptor A2a (Rattus norvegicus) (P30543 whole entry): as above
# [16] = molecular target: T9, Adenosine receptor A3 (Rattus norvegicus) (UniProt P28647); assay: Displacement of [3H]NECA from rat adenosine receptor A3 expressed in CHO cell membranes at 0.1 uM incubated for 60 mins by radioligand competition assay relative to control; conditions: Cell membrane
# T9 sequence (whole entry): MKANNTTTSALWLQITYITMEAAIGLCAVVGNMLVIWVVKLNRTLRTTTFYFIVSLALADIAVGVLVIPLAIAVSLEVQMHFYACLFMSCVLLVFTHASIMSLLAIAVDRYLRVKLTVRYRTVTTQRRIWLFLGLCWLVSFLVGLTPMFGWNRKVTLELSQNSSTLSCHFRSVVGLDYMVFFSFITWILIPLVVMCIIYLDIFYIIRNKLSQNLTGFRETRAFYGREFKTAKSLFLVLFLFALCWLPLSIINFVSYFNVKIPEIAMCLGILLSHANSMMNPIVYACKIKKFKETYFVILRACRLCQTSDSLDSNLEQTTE
# Outline: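 CHO membranes expressing rat A3, [3H]NECA 10 nM. Nonspecific binding defined by 100 µM R-PIA. Preincubated 20 min with adenosine deaminase, then 60 min at rt in 50 mM Tris-HCl pH 7.4 with 2.5% DMSO. GF/B filtration, scintillation counting.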
# [17] = molecular target: T10, Adenosine receptor A3 (Rattus norvegicus, UniProt P28647); assay: Displacement of [3H]NECA from rat adenosine receptor A3 expressed in CHO cell membranes incubated for 60 mins by radioligand competition assay; design: species or system Cell membrane
# T10 sequence (P28647 whole entry): T9 sequence (whole entry)
Ki [1] [nM],Ki [2] [nM],Ki [3] [nM],Ki [4] [nM],Ki [5] [nM],IC50 [6] [nM],Ki [7] [nM],Ki [8] [nM],IC50 [9] [nM],Ki [10] [nM],inhibition [11] [%],inhibition [12] [%],inhibition [13] [%],inhibition [14] [%],inhibition [15] [%],inhibition [16] [%],Ki [17] [nM],SMILES
> 100,67.8,55.3,77.7,2.79,3.14,2.79,2.93,3.15,> 1000,,,,,,,,O=C(Nc1nc(-c2ccccc2)c(C(=O)c2ccc(F)cc2F)s1)c1ccccc1
> 100,42.2,7.57,> 1000,0.348,0.084,0.348,0.0628,0.067,1210,2,,,,,,,Cc1ccc(C(=O)c2sc(NC(=O)c3ccco3)nc2-c2ccccc2)cc1
> 100,> 1000,> 1000,> 1000,,,,,,> 1000,0,14,24,54,16,,,COc1ccc(C(=O)Nc2nc(-c3ccccc3)c(C(=O)c3ccc(F)cc3F)s2)cc1
> 100,27.8,> 1000,> 1000,> 1000,,,,,> 1000,2,,,25,15,15,> 10000,COc1ccc(C(=O)Nc2nc(-c3ccccc3)c(-c3nc4ccccc4c(=O)n3-c3ccc(C)cc3)s2)cc1
